Activity calls are given as the source filed them. The calls are words filed in the database; no cut-off is given here.
target: Mu-type opioid receptor (Homo sapiens, UniProt P35372); assay: Displacement of [3H]-DAMGO from human MOR receptor expressed in HEK293T cell membrane assessed as inhibition constant incubated for 60 mins by MicroBeta scintillation counting method; format: cell membranes; conditions: not given
In short: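 HEK293 cells stably expressing human MOR, grown in DMEM with 10% FBS and hygromycin B; membranes prepared from confluent cells. Binding buffer 50 mM Tris, 5 mM MgCl2, pH 7.4. Nonspecific binding with 10 μM naloxone. 60 min at RT, then GF/C filtration.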

Sequence of Mu-type opioid receptor (Homo sapiens, UniProt P35372) (P35372 whole entry): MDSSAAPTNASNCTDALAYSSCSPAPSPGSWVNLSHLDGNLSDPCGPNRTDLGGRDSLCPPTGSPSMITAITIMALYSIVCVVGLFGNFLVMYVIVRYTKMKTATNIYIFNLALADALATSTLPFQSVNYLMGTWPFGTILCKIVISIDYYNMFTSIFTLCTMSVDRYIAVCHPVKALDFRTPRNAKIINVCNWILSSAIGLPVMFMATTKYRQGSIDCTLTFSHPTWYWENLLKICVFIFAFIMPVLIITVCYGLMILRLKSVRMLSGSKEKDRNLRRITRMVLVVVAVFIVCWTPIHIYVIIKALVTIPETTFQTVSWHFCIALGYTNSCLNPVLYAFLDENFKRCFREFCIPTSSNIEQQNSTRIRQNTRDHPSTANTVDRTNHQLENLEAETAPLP

| SMILES | Ki |
| --- | --- |
| CN(C)C(=O)C(CCN1C[C@H](F)C[C@H]1C(=O)NCCCCN1CCN(c2cccc(C(F)(F)F)n2)CC1)(c1ccccc1)c1ccccc1 | 192 nM |
| Clc1ccc([C@@H]2C[C@H]2NCCC2(c3ccccn3)CCOCC2)cc1 (relative stereo) | 1580 nM |
| CCC1(CC)CC(OCCCN2CCN(c3cccc(Cl)c3Cl)CC2)(c2ccccn2)CCO1 (centres undefined) | 2270 nM |
| CN(C)C(=O)C(CCN1CCN(c2nsc3ccccc23)CC1)(c1ccccc1)c1ccccc1 | 0.364 nM |
| FC(F)(F)c1cccc(N2CCN(CCCOC3(c4ccccn4)CCOCC3)CC2)n1 | 2070 nM |
| CN(C)C(=O)C(CCN1C[C@H](O)C[C@H]1CN1CCN(c2cccc(Cl)c2Cl)CC1)(c1ccccc1)c1ccccc1 | 529 nM |
| CN(C)C(=O)C(CCN[C@@H]1C[C@H]1c1ccc(F)cc1)(c1ccccc1)c1ccccc1 (relative stereo) | 47 nM |
| COc1ccc([C@@H]2C[C@H]2NCCC(C(=O)N(C)C)(c2ccccc2)c2ccccc2)cc1 (relative stereo) | 81.8 nM |
| Clc1cccc(N2CCN(CCC3(c4ccccn4)CCOCC3)CC2)c1Cl | 691 nM |
| CN(C)C(=O)C(CCN(CCO)[C@@H]1C[C@H]1c1ccc(Cl)cc1)(c1ccccc1)c1ccccc1 (relative stereo) | 26.9 nM |
| CN(C)C(=O)C(CCN1CCC(CCN2CCN(c3cccc(Cl)c3Cl)CC2)C1)(c1ccccc1)c1ccccc1 (centres undefined) | 23.5 nM |
| CN(C)C(=O)C(CCN[C@@H]1C[C@H]1c1ccc(Cl)cc1)(c1ccccc1)c1ccccc1 (relative stereo) | 12.3 nM |
| CN(C)C(=O)C(CCN1C[C@H](F)C[C@H]1C(=O)NCCCCN1CCN(c2cccc(Cl)c2Cl)CC1)(c1ccccc1)c1ccccc1 | 787 nM |
| CCc1cc(Cl)c(OC)c(N2CCN(CCCCc3cn(CCC(C(=O)N(C)C)(c4ccccc4)c4ccccc4)nn3)CC2)c1 | 2120 nM |
| FC(F)(F)c1cccc(N2CCN(CCCOC3(c4ccccn4)CCOC4(CCCC4)C3)CC2)n1 (centres undefined) | 1640 nM |
| CN(C)C(=O)C(CCN1C[C@H](O)C[C@H]1CN1CCN(c2cccc(C(F)(F)F)n2)CC1)(c1ccccc1)c1ccccc1 | 782 nM |

target: D(2) dopamine receptor (Homo sapiens, UniProt P14416); assay: Displacement of [3H]N-methylspiperone from human D2L receptor expressed in HEK293T cell membrane assessed as inhibition constant incubated for 60 mins by MicroBeta scintillation counting method; format: cell membranes; conditions: not given
Sequence (P14416 whole entry): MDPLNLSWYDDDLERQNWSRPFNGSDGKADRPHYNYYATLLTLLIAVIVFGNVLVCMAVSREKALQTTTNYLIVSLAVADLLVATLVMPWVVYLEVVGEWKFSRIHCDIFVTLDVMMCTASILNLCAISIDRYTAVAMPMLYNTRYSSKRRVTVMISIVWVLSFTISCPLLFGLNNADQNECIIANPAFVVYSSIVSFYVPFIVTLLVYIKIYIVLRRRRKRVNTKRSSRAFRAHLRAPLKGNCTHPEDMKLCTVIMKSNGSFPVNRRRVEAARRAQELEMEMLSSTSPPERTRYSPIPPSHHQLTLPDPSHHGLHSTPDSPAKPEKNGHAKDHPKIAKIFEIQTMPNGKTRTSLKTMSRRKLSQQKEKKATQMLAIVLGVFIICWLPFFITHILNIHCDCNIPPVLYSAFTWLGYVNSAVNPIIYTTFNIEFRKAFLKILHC

| SMILES | Ki |
| --- | --- |
| CCC1(CC)CC(OCCCN2CCN(c3cccc(Cl)c3Cl)CC2)(c2ccccn2)CCO1 (centres undefined) | 122 nM |
| CN(C)C(=O)C(CCN1CCN(c2nsc3ccccc23)CC1)(c1ccccc1)c1ccccc1 | 465 nM |
| CN(C)C(=O)C(CCN1C[C@H](O)C[C@H]1CN1CCN(c2cccc(Cl)c2Cl)CC1)(c1ccccc1)c1ccccc1 | 1180 nM |
| CN(C)C(=O)C(CCN(CCO)[C@@H]1C[C@H]1c1ccc(Cl)cc1)(c1ccccc1)c1ccccc1 (relative stereo) | 7330 nM |
| CN(C)C(=O)C(CCN1CCC(CCN2CCN(c3cccc(Cl)c3Cl)CC2)C1)(c1ccccc1)c1ccccc1 (centres undefined) | 117 nM |
| COc1ccsc1CNCC[C@@]1(c2ccccn2)CCOC2(CCCC2)C1 [OLICERIDINE] | 83200 nM |
| FC(F)(F)c1cccc(N2CCN(CCCOC3(c4ccccn4)CCOC4(CCCC4)C3)CC2)n1 (centres undefined) | 1310 nM |
| CN(C)C(=O)C(CCN1C[C@H](O)C[C@H]1CN1CCN(c2cccc(C(F)(F)F)n2)CC1)(c1ccccc1)c1ccccc1 | 4660 nM |

target: T1, D(3) dopamine receptor (Homo sapiens, UniProt P35462); assay: Displacement of [3H]N-methylspiperone from human D3R receptor expressed in HEK293T cell membrane assessed as inhibition constant incubated for 60 mins by MicroBeta scintillation counting method; format: cell membranes; conditions: not given
T1 sequence (P35462 whole entry): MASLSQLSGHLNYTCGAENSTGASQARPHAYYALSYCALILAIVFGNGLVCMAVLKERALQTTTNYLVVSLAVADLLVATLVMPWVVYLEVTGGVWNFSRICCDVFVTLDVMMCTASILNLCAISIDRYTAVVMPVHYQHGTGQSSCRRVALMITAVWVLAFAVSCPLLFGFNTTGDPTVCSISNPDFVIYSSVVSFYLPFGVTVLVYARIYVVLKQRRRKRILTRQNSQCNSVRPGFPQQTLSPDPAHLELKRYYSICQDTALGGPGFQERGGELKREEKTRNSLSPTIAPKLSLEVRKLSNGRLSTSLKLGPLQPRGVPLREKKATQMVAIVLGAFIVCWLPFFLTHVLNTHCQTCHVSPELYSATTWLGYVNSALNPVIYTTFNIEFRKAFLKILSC

| SMILES | Ki |
| --- | --- |
| CCC1(CC)CC(OCCCN2CCN(c3cccc(Cl)c3Cl)CC2)(c2ccccn2)CCO1 (centres undefined) | 21.7 nM |
| CN(C)C(=O)C(CCN1C[C@H](O)C[C@H]1CN1CCN(c2cccc(Cl)c2Cl)CC1)(c1ccccc1)c1ccccc1 | 247 nM |
| CN(C)C(=O)C(CCN1CCC(CCN2CCN(c3cccc(Cl)c3Cl)CC2)C1)(c1ccccc1)c1ccccc1 (centres undefined) | 20.2 nM |
| COc1ccsc1CNCC[C@@]1(c2ccccn2)CCOC2(CCCC2)C1 [OLICERIDINE] | 6860 nM |
| FC(F)(F)c1cccc(N2CCN(CCCOC3(c4ccccn4)CCOC4(CCCC4)C3)CC2)n1 (centres undefined) | 286 nM |
| CN(C)C(=O)C(CCN1C[C@H](O)C[C@H]1CN1CCN(c2cccc(C(F)(F)F)n2)CC1)(c1ccccc1)c1ccccc1 | 2700 nM |

target: T2, Mu-type opioid receptor (Mus musculus, UniProt P42866); assay: Partial agonist activity at Rluc8 fused mouse MOR transfected in HEK293T cells assessed as Nb33 recruitment using coelenterazine as substrate incubated for 40 mins by BRET assay; format: functional, cell-based; conditions: not given
In short: (§1)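 HEK293T cells transiently transfected with BRET sensors (DNA:PEI 1:6), plated into poly-D-lysine plates and assayed 48 h post-transfection. Cells washed and held in D-PBS 30 min at 37 °C. Coelenterazine h 5 μM final; ligands 10 μM to 0.01 nM. At least three independent experiments in duplicate.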

T2 sequence (P42866 whole entry, the tested form may be a part): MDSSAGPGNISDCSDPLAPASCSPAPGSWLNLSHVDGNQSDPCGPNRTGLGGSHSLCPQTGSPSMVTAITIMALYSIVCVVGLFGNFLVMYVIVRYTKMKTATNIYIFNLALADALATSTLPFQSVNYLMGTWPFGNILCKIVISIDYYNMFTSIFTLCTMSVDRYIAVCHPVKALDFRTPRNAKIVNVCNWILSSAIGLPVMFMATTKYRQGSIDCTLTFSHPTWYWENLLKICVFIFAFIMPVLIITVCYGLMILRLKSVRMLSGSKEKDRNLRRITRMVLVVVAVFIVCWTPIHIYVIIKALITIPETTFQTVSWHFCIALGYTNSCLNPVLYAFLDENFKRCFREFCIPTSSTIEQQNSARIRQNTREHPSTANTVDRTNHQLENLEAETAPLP

| SMILES | EC50 |
| --- | --- |
| CN(C)C(=O)C(CCN1C[C@H](F)C[C@H]1C(=O)NCCCCN1CCN(c2cccc(C(F)(F)F)n2)CC1)(c1ccccc1)c1ccccc1 | 5750 nM |
| CN(C)C(=O)C(CCN1C[C@H](O)C[C@H]1CN1CCN(c2cccc(Cl)c2Cl)CC1)(c1ccccc1)c1ccccc1 | 3330 nM |
| CN(C)C(=O)C(CCN1CCC(CCN2CCN(c3cccc(Cl)c3Cl)CC2)C1)(c1ccccc1)c1ccccc1 (centres undefined) | 658 nM |

target: Mu-type opioid receptor (Mus musculus) (UniProt P42866); assay: Partial agonist activity at Rluc8 fused mouse MOR transfected in HEK293T cells assessed as Nb33 recruitment at 10 uM using coelenterazine as substrate incubated for 40 mins by BRET assay relative to control; format: functional, cell-based; conditions: not given; in short: as §1
Sequence (P42866 whole entry, the tested form may be a part): as above

| SMILES | Emax |
| --- | --- |
| CN(C)C(=O)C(CCN1C[C@H](O)C[C@H]1CN1CCN(c2cccc(Cl)c2Cl)CC1)(c1ccccc1)c1ccccc1 | 12.7% |
| CN(C)C(=O)C(CCN1CCC(CCN2CCN(c3cccc(Cl)c3Cl)CC2)C1)(c1ccccc1)c1ccccc1 (centres undefined) | 14.6% |
| COc1ccsc1CNCC[C@@]1(c2ccccn2)CCOC2(CCCC2)C1 [OLICERIDINE] | 31.4% |

target: T2, Mu-type opioid receptor; assay: Agonist activity at Rluc8 fused mouse MOR transfected in HEK293T cells assessed as Nb33 recruitment using coelenterazine as substrate incubated for 40 mins by BRET assay; format: functional, cell-based; conditions: not given; in short: as §1

| SMILES | EC50 |
| --- | --- |
| Clc1cccc(N2CCN(CCC3(c4ccccn4)CCOCC3)CC2)c1Cl | 1590 nM |

target: Mu-type opioid receptor (Mus musculus) (UniProt P42866); assay: Agonist activity at Rluc8 fused mouse MOR transfected in HEK293T cells assessed as Nb33 recruitment at 10 uM using coelenterazine as substrate incubated for 40 mins by BRET assay relative to control; format: functional, cell-based; conditions: filed as agonist
In short: (§2)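 HEK293T cells transiently transfected with BRET sensors (DNA:PEI 1:6), plated into poly-D-lysine plates and assayed 48 h post-transfection. Cells washed and held in D-PBS 30 min at 37 °C. Coelenterazine h 5 μM final; ligands 10 μM to 0.01 nM. […] At least three independent experiments in duplicate.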

| SMILES | Emax |
| --- | --- |
| C[C@@H](NC(=O)[C@@H](N)Cc1ccc(O)cc1)C(=O)NCC(=O)N(C)[C@@H](Cc1ccccc1)C(=O)NCCO | 98.5% |

target: T2, Mu-type opioid receptor; assay: (§3) Partial agonist activity at SNAP-tagged mouse MOR transfected in HEK293T cells coexpressing wild type Galpha-i2, venus-tagged Gbeta-1 (156 to 239 residues), venus-tagged Ggamma2 (1 to 155 residues) and Rluc8 fused masGRK3ct assessed as Galpha-i2 activation using coelenterazine as substrate incubated for 40 mins by BRET based GPA assay; format: functional, cell-based; conditions: not given; in short: as §1

| SMILES | EC50 |
| --- | --- |
| CN(C)C(=O)C(CCN1C[C@H](F)C[C@H]1C(=O)NCCCCN1CCN(c2cccc(C(F)(F)F)n2)CC1)(c1ccccc1)c1ccccc1 | 1160 nM |
| CN(C)C(=O)C(CCN1C[C@H](O)C[C@H]1CN1CCN(c2cccc(Cl)c2Cl)CC1)(c1ccccc1)c1ccccc1 | 3450 nM |
| CN(C)C(=O)C(CCN1CCC(CCN2CCN(c3cccc(Cl)c3Cl)CC2)C1)(c1ccccc1)c1ccccc1 (centres undefined) | 158 nM |

target: Mu-type opioid receptor (Mus musculus) (UniProt P42866); assay: as §3, with “activation at 10 uM” for “activation”, “assay relative to control” for “assay”; format: functional, cell-based; conditions: not given; in short: as §1

| SMILES | Emax |
| --- | --- |
| COc1ccsc1CNCC[C@@]1(c2ccccn2)CCOC2(CCCC2)C1 [OLICERIDINE] | 93.2% |

same assay, conditions: filed as partial agonist

| SMILES | Emax |
| --- | --- |
| CN(C)C(=O)C(CCN1C[C@H](O)C[C@H]1CN1CCN(c2cccc(Cl)c2Cl)CC1)(c1ccccc1)c1ccccc1 | 73.6% |
| CN(C)C(=O)C(CCN1CCC(CCN2CCN(c3cccc(Cl)c3Cl)CC2)C1)(c1ccccc1)c1ccccc1 (centres undefined) | 85.4% |

target: T2, Mu-type opioid receptor; assay: as §3, with “Agonist” for “Partial agonist”; format: functional, cell-based; conditions: read-out: EC50; in short: as §1

| SMILES | EC50 |
| --- | --- |
| Clc1cccc(N2CCN(CCC3(c4ccccn4)CCOCC3)CC2)c1Cl | 848 nM |

target: Mu-type opioid receptor (Mus musculus) (UniProt P42866); assay: (§4) Partial agonist activity at Rluc8 fused mouse MOR transfected in HEK293T cells coexpressing wild type GRK2 assessed as arrestin-3 recruitment using coelenterazine as substrate incubated for 40 mins by BRET assay; format: functional, cell-based; conditions: not given; in short: as §1

| SMILES | Activity |
| --- | --- |
| CN(C)C(=O)C(CCN1C[C@H](O)C[C@H]1CN1CCN(c2cccc(Cl)c2Cl)CC1)(c1ccccc1)c1ccccc1 | inactive |

target: T2, Mu-type opioid receptor; assay: as §4; format: functional, cell-based; conditions: not given; in short: as §1

| SMILES | EC50 |
| --- | --- |
| CN(C)C(=O)C(CCN1CCC(CCN2CCN(c3cccc(Cl)c3Cl)CC2)C1)(c1ccccc1)c1ccccc1 (centres undefined) | 470 nM |

target: Mu-type opioid receptor (Mus musculus) (UniProt P42866); assay: Partial agonist activity at Rluc8 fused mouse MOR transfected in HEK293T cells coexpressing wild type GRK2 assessed as arrestin-3 recruitment at 10 uM using coelenterazine as substrate incubated for 40 mins by BRET assay relative to control; format: functional, cell-based; conditions: not given; in short: as §2

| SMILES | Activity | Emax |
| --- | --- | --- |
| CN(C)C(=O)C(CCN1C[C@H](O)C[C@H]1CN1CCN(c2cccc(Cl)c2Cl)CC1)(c1ccccc1)c1ccccc1 | inactive | – |
| CN(C)C(=O)C(CCN1CCC(CCN2CCN(c3cccc(Cl)c3Cl)CC2)C1)(c1ccccc1)c1ccccc1 (centres undefined) | – | 10.5% |
| COc1ccsc1CNCC[C@@]1(c2ccccn2)CCOC2(CCCC2)C1 [OLICERIDINE] | – | 49.1% |

target: T2, Mu-type opioid receptor; assay: Agonist activity at Rluc8 fused mouse MOR transfected in HEK293T cells coexpressing wild type GRK2 assessed as arrestin-3 recruitment using coelenterazine as substrate incubated for 40 mins by BRET assay; format: functional, cell-based; conditions: not given; in short: as §1

| SMILES | EC50 |
| --- | --- |
| Clc1cccc(N2CCN(CCC3(c4ccccn4)CCOCC3)CC2)c1Cl | 6480 nM |

target: Mu-type opioid receptor (Mus musculus) (UniProt P42866); assay: Agonist activity at Rluc8 fused mouse MOR transfected in HEK293T cells coexpressing wild type GRK2 assessed as arrestin-3 recruitment at 10 uM using coelenterazine as substrate incubated for 40 mins by BRET assay relative to control; format: functional, cell-based; conditions: filed as agonist; in short: as §2

| SMILES | Emax |
| --- | --- |
| C[C@@H](NC(=O)[C@@H](N)Cc1ccc(O)cc1)C(=O)NCC(=O)N(C)[C@@H](Cc1ccccc1)C(=O)NCCO | 98.7% |

target: T1, D(3) dopamine receptor; assay: as §3, with “human D3R receptor” for “mouse MOR”, “Galpha-oA,” for “Galpha-i2,”, “Galpha-oA” for “Galpha-i2”; format: functional, cell-based; conditions: not given

| SMILES | EC50 |
| --- | --- |
| CN(C)C(=O)C(CCN1CCC(CCN2CCN(c3cccc(Cl)c3Cl)CC2)C1)(c1ccccc1)c1ccccc1 (centres undefined) | 41.7 nM |

target: T1, D(3) dopamine receptor; assay: as §3, with “Antagonist” for “Partial agonist”, “human D3R receptor” for “mouse MOR”, “Galpha-oA,” for “Galpha-i2,”, “Galpha-oA” for “Galpha-i2”, “mins in presence of quinpirole” for “mins”; format: functional, cell-based; conditions: not given

| SMILES | Activity |
| --- | --- |
| CN(C)C(=O)C(CCN1C[C@H](O)C[C@H]1CN1CCN(c2cccc(Cl)c2Cl)CC1)(c1ccccc1)c1ccccc1 | inactive |
